# Source: PubChem BioAssay (several laboratories)
# The list is not random: actives were taken first. Their share in the collection is about 2.4%.
# Hck Nef HTS: human Hck-Nef kinase inhibition | Recombinant Hck-YEEI plus Nef, Z-Lyte FRET kinase assay | inhibition, % at 20 µM | actives 0.68% (n = 220,000) | AID 463187;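 active = Hck-Nef kinase inhibition above about 50%, limit read from the data; inactive = inhibition below that limit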;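 note: 0% = DMSO with Hck plus Nef and 100% = Hck alone without Nef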
# Target sequence (P08631 whole entry, looked up): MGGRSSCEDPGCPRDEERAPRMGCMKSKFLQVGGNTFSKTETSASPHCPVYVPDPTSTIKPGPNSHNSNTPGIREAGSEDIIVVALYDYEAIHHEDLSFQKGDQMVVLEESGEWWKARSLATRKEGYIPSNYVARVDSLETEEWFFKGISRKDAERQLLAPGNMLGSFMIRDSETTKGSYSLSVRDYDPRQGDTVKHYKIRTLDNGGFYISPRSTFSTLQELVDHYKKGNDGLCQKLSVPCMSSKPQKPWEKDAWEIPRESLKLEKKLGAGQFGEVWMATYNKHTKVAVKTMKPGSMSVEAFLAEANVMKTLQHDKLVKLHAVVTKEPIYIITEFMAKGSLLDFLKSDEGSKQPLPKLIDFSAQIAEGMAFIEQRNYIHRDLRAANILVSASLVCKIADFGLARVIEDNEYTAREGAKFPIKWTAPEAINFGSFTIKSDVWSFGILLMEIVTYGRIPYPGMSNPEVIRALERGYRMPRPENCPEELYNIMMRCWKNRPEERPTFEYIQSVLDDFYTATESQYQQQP
# Dynein cargo inh: dynein cargo transport inhibition | 3617.4 mouse cells, GR-EGFP nuclear translocation imaging; test concentration mostly 20 µM; stimulated with dexamethasone, 1 µM; hits give low values | z-score, hits read low | actives 0.47% (n = 220,000);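 active = plate z-score of nuclear minus cytoplasmic receptor signal below a set negative limit, without overly bright fluorescence or cell loss, cut at about -3.5 in these data, passing the limit was not always enough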;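 note: z-score of nuclear minus cytoplasmic ring GR-EGFP intensity difference per well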
#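 medium = tetracycline-free induction medium containing charcoal-stripped FBS | also added = 1.0 µM final dexamethasone stimulus | schedule = 48 h induction, 1 h compound, 30 min dex at 37 °C | technique = fixed, Hoechst-stained cells imaged at 10x for EGFP | measure = GR-EGFP nuclear translocation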
# L929 necroptosis: L929 zVAD cell death inhibition. AID 1377. actives 0.38% (n = 220,000). viability rescue, % at 10 µM. L929 zVAD necroptosis rescue, ATP luminescence, 24 h; with zVAD 60 µM;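 active = activation, scaled between plate controls, above about 75%, limit read from the data; inactive = activation under that limit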;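 note: 0% = zVAD with DMSO and 100% = DMSO alone without zVAD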
# MDM2 E3 inh: blocks human Mdm2 ubiquitin ligase activity | Q00987 | cell-based MDM2 ubiquitination luciferase reporter, 2 h; 0 = plate control, 100 = twice control, blank-subtracted | signal enhancement, % at 5 µM | actives 0.11% (n = 210,000) | AID 1230;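 active = signal enhancement of 30% or more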;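 note: luminescence tracks abundance of the self-degrading MDM2-luciferase fusion protein; higher signal means inhibition of MDM2 E3 ligase activity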
#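 Buffer or medium: Cells held in DMEM | Assay system: Stable mammalian line carrying autodegrading MDM2–luciferase fusion reporter | Quantity: 2000 cells/well | Times: 4 h settle plus 2 h compound, 37 °C | Doses: One concentration, 5 µM, with 0.2% DMSO | Technique: Luminescence with SteadyLite reagent, 15 min at room temperature | Benchmarks: Plate controls and plate blanks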
# Autophagy mod: modulators of autophagy; calls only at 10 µM (by protocol); MEF GFP-LC3 puncta imaging; test concentration mostly 10 µM; actives 0.98% (n = 190,000);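 active = percentage of spot-positive cells more than 3 SD above its plate mean, without a fluorescence outlier flag or 80% toxicity; inconclusive = no clear call, values can overlap the other calls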;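 note: spot-positive cell cutoff set from DMSO-treated cells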
# TNF death inh: TNF-alpha cell death inhibition in Jurkat FADD-/- cells. activation (protection from cell death), % at 10 µM. actives 0.068% (n = 220,000). Jurkat FADD-/- TNF necroptosis rescue, ATP luminescence, 24 h; 0 = TNF only, 100 = no-TNF cells;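 active = activation, meaning protection from cell death, of at least 50% relative to plate controls; inactive = activation below 50%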;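 note: necroptosis triggered by 40 ng/mL TNF-alpha added together with compound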
# zVAD death conf: confirmed blocker of zVAD induced death in L929 cells; shares compounds with L929 necroptosis; activation (protection from necroptosis), % at 10 µM; L929 zVAD-induced necroptosis rescue, ATP luminescence, 24 h; actives 16% (n = 760);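 active = mean protection from necroptosis of at least 50% over duplicate tests; inactive = mean protection below 50%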;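 note: 0% = cells with zVAD alone and 100% = vehicle cells without zVAD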
# Dynein inh conf: dynein cargo transport inhibition, confirmation; actives 69% (n = 1,000); 3617.4 GR-EGFP nuclear translocation imaging, dexamethasone-induced; AID 463116; shares compounds with Dynein cargo inh; calls only at 20 µM;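 active = inhibition of receptor movement into the nucleus at or above a set limit in both runs, with normal cell brightness and cell count; inconclusive = limit reached in only one run, brightness and count normal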;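 note: dexamethasone at 1 µM final in well for 30 min; nuclear minus cytoplasmic GR-EGFP mean intensity difference in channel 2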
# * hit, by the source's call; i = inactive; u = inconclusive; x = not tested or not shown; + = active, no number.
SMILES,Hck Nef HTS,Dynein cargo inh,L929 necroptosis,MDM2 E3 inh,Autophagy mod,TNF death inh,Dynein inh conf,others
Cc1cccc(N2C(=O)NC(=O)/C(=C/c3ccc([N+](=O)[O-])o3)C2=O)c1,18,-1.7,1,3,i,1,x,
C=C1C(=O)O[C@@H]2C[C@@H](C)[C@@H]3C4OC4C(=O)[C@@]3(C)[C@@H](O)[C@H]12 (some centres undefined),30,-3.8*,67,31*,x,35,x,
CCN(CC)c1ccc(/C=N/c2sc3c(c2C#N)C2CCN3CC2)c(O)c1,-2,-3.7,59,-13,u,3,+,
C=CCN1C(=O)/C(=C/c2cc(C)n(-c3cccnc3)c2C)C(=O)NC1=S,2,-6.5*,1,-12,i,-7,i,
CC1(C)C[C@H]2C=C(C=O)[C@]3(C=O)C[C@]3(C)[C@H]2C1,-20,-5.1,-2,-25,i,-28,+,
C=C1C(=O)O[C@H]2C[C@@H](C)[C@@H]3C=CC(=O)[C@@]3(C)C[C@H]12,30,-3.8*,67,35*,x,33,+,
CCN(CC)c1ccc(C=C2C(=O)NC(=S)NC2=O)cc1,9,-5.1*,-1,-9,x,-16,u,
CCN1C(=O)/C(=C\c2ccc([N+](=O)[O-])s2)C(=O)NC1=S,89*,-4.7*,-2,-14,i,-6,x,
Cc1cccc(N2C(=O)NC(=O)/C(=C\C=C\c3ccco3)C2=O)c1,33,-5*,-1,16,x,-27,+,
CNP(=O)(Oc1ccccc1)OC12CC3CC(CC(C3)C1)C2 (centres undefined),3,0.95,0,-8,i,-1,x,
CNc1cc(Cl)c2nonc2c1[N+](=O)[O-],-28,-7*,-1,-4,i,-15,u,
COc1cccc(C2CC3C(=O)C=CC2N3Cc2ccccc2)c1 (centres undefined),0,-3.8*,-2,-2,i,-5,+,
Cc1cccc(N2C(=O)NC(=O)/C(=C\c3cccn3-c3ccc(Cl)cc3)C2=O)c1,3,-0.32,0,40*,i,-18,x,
CCOC(=O)C(C)(CC)NC(=O)CSP(=S)(OCC)OCC (centres undefined),0,-0.11,0,-3,i,0,x,
COc1cc(/C=C2\C(=O)NC(=O)N(c3ccccc3)C2=O)cc(OC)c1O,1,-0.41,1,-12,i,1,x,
Cc1cc([N+](=O)[O-])c2ccccc2[n+]1[O-],-1,-4.5*,81*,-15,x,-28,+,zVAD death conf=67*
O=C1NC(=O)N(Cc2ccco2)C(=O)/C1=C/C=C/c1ccco1,44,-3.8*,1,x,x,-18,u,
Cc1c(C=C2C(=O)NC(=O)NC2=O)c(=O)n(-c2ccccc2)n1C,16,0.74,1,-17,i,1,x,
O=P(O)(O)Cc1c(Cl)cccc1Cl,2,1.5,x,5,i,1,x,
CCP(=S)(CC)c1ccc(N(C)C)cc1,24,-0.55,2,-24,i,0,x,
CN(C)CCc1nn[nH]n1,0,-0.0051,0,-2,i,-1,x,
COc1cc(N2CCOCC2)ccc1C=C1C(=O)NC(=O)NC1=O,0,0.52,2,-7,i,0,x,
Cc1ccc(N2C(=O)NC(=O)/C(=C\C=C\c3ccco3)C2=O)cc1,29,-5.1*,0,x,x,-18,+,
O=C1NC(=O)N(c2ccccc2)C(=O)/C1=C/C=C/c1ccco1,29,-2.2,0,10,x,-22,x,
CC1=[N+]([O-])C2(N)CCc3nonc3C2(O)C1 (centres undefined),1,-1.1,1,-11,i,0,x,
SMILES,Hck Nef HTS,Dynein cargo inh,L929 necroptosis,MDM2 E3 inh,Autophagy mod,TNF death inh,Dynein inh conf,others
C=C1C(=O)O[C@@H]2C[C@@H](C)[C@@H]3C=CC(=O)[C@@]3(C)[C@@H](OC(=O)CC(=O)O[C@H]3[C@@H]4C(=C)C(=O)O[C@@H]4C[C@@H](C)[C@@H]4C=CC(=O)[C@]43C)[C@H]12,28,-4*,42,-12,x,-21,x,
CCCCNC(=O)c1c(N)n(CCCOC)c2nc3ccccc3nc12,48,1.4,12,-24,i,3,x,
C[C@H]1CCC/C=C/C2C[C@H](O)CC2[C@H](O)/C=C/C(=O)O1 (some centres undefined),-1,0.44,5,x,+,17,x,
CC1CCN(S(=O)(=O)c2ccc(NN=C(C#N)C#N)cc2)CC1,0,0.045,0,-7,i,0,x,
CN(C)CCNC(=O)c1cccn(Cc2cccc(C(F)(F)F)c2)c1=O,1,-0.61,-1,-16,+,1,x,
COc1ccn(C)c(=O)c1C#N,11,0.4,0,-9,i,0,x,
COc1ccc(Oc2cc(NC(=O)c3nn(C)cc3[N+](=O)[O-])cc([N+](=O)[O-])c2)cc1,0,-4*,50,-24,+,-4,+,
C/C(CC(c1ccccc1)c1c(O)c2ccccc2oc1=O)=N\Nc1ccc([N+](=O)[O-])cc1[N+](=O)[O-] (centres undefined),22,0.13,0,3,x,1,x,
C[C@H]1CCC[C@@H](O)CCC/C=C/c2cc(O)cc(O)c2C(=O)O1,2,-1.2,79*,6,i,13,x,zVAD death conf=1
Cc1cc([N+](=O)[O-])c(Cl)cc1NC(=O)C(C)C,0,0.99,0,-7,i,1,x,
O=C1NC(=O)N(CCc2ccc(F)cc2)C(=O)/C1=C\C=C\c1ccccc1,27,-4.1*,11,50*,i,-11,+,
CCC(C)n1c(C)cc(C(N)=O)c1C (centres undefined),1,-0.94,6,-4,i,0,x,
C/C(=C\c1ccc(N(C)C)cc1)[N+](=O)[O-],0,-4.5*,0,-3,i,-21,+,
CN1CCCC(C(=O)c2ccc(Cl)cc2)C1 (centres undefined),17,-0.66,13,-1,i,0,x,
COP(=O)(OC)C(NC(C)=O)C(Cl)(Cl)Cl (centres undefined),3,-0.15,2,-5,i,1,x,
CC1(C)CC(N(CCc2ccccc2)Cc2ccccc2)CCO1 (centres undefined),7,-0.07,-1,-84,x,1,x,
